Experimental data reported in ChEMBL document CHEMBL1147663, “Structure-activity relationships of bifunctional peptides based on overlapping pharmacophores at opioid and cholecystokinin receptors” (J Med Chem, 2006).
Active and inactive are the calls of the source. The rule behind the calls is not given here.

How the values were obtained:
[1] = target: T1, Delta-type opioid receptor (Homo sapiens, UniProt P41143); test: Activity against [35S]GTP-gamma-S binding to human delta opioid receptor expressed in HN9.10 cells; format: functional, cell-based
T1 sequence (P41143 whole entry): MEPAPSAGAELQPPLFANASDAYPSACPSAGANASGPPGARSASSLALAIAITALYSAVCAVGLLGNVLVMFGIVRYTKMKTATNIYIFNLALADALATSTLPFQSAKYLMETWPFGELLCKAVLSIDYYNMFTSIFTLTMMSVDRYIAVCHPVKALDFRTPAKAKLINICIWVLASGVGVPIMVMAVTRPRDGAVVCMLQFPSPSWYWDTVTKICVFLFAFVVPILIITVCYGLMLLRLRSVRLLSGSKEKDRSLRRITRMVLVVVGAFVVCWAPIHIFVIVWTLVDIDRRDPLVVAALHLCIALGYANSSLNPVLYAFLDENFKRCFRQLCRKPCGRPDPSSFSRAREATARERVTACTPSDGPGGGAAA
Procedure, shortened: (§1)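 Membranes (10 μg) from HN9.10 cells stably expressing hDOR or rMOR; various drug concentrations in duplicate or triplicate, 90 min at 30 °C in HEPES pH 7.4 with GDP, MgCl2, NaCl, 0.1 nM [35S]GTPγS; filtration, scintillation counting.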

[2] = target: T2, Cholecystokinin receptor type A (Homo sapiens) (UniProt P32238); conditions: HEK293
T2 sequence (whole entry): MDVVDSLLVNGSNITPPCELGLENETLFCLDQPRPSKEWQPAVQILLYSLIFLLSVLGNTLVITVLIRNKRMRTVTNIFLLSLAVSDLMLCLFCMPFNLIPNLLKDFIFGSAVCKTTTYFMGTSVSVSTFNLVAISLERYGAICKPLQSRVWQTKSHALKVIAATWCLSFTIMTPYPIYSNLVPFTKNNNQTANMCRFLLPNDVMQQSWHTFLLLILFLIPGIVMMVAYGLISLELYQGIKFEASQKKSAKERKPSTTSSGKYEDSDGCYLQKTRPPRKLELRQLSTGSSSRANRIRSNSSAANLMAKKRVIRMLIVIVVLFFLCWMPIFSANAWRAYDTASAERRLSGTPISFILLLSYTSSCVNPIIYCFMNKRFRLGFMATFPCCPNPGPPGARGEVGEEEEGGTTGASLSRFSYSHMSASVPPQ

[3] = target: Delta-type opioid receptor (Mus musculus, UniProt P32300); test: Agonist activity at delta opioid receptor assessed as inhibition of electrically stimulated ICR mouse vas deferens contraction; format: functional, tissue-based
Delta-type opioid receptor (Mus musculus, UniProt P32300), sequence (P32300 whole entry): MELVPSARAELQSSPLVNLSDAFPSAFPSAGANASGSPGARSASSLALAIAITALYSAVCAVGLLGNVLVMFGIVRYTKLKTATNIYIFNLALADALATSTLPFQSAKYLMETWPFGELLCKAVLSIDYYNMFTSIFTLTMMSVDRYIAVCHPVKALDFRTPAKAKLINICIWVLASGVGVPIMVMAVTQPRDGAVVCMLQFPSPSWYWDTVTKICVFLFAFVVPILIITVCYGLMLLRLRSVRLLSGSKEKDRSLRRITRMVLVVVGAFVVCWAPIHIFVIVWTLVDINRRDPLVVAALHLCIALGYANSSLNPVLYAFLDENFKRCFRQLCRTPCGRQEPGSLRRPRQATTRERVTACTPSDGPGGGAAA
Procedure, shortened: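 Vas deferens from male ICR mice, in 20 mL baths at 0.5 g tension, Mg-free oxygenated Krebs, 37 °C; electrical stimulation 0.1 Hz, 2.0 ms pulses, supramaximal voltage. Cumulative addition to maximal inhibition; integrity checked with 10 nM DPDPE. IC50 by Hill-equation nonlinear least-squares fit, at least four tissues.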

[4] = target: Mu-type opioid receptor (Rattus norvegicus) (UniProt P33535); test: (§2) Activity against [35S]GTP-gamma-S binding to rat mu opioid receptor expressed in HN9.10 cells; format: functional, cell-based; procedure, shortened: as §1
Mu-type opioid receptor (Rattus norvegicus), sequence (P33535 whole entry): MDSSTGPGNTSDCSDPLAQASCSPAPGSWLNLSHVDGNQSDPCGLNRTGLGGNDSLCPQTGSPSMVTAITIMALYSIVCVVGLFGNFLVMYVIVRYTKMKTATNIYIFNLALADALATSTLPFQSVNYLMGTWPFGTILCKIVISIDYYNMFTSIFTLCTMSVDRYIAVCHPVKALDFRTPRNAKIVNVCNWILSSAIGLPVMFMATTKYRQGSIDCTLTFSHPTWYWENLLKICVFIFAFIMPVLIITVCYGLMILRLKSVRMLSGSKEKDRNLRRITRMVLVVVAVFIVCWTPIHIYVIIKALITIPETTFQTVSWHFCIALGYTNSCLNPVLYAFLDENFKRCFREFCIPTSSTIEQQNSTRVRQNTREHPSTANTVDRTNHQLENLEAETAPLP

Mu-type opioid receptor [5] = target: Mu-type opioid receptor (Cavia porcellus, UniProt P97266); test: Agonist activity at mu opioid receptor assessed as inhibition of electrically stimulated Hartley guinea pig ileum contraction; format: functional, tissue-based
Mu-type opioid receptor (Cavia porcellus, UniProt P97266), sequence (P97266 whole entry): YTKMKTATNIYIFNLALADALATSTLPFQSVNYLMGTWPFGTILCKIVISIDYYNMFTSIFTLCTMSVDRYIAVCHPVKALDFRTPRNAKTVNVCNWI
Procedure, shortened: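 Longitudinal muscle–myenteric plexus strips from male Hartley guinea pig ileum, 1 g tension, oxygenated Krebs at 37 °C; 0.1 Hz, 0.4 ms supramaximal stimulation. […] Integrity checked with 10 nM PL-017. Hill-equation fit, at least four tissues.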

[6] = target: T3, Gastrin/cholecystokinin type B receptor (Homo sapiens, UniProt P32239); test: Antagonist activity at CCK2 receptor expressed in HEK293 cells assessed as accumulation of [3H]inositol phosphates by PI assay; format: functional, cell-based
T3 sequence (P32239 whole entry): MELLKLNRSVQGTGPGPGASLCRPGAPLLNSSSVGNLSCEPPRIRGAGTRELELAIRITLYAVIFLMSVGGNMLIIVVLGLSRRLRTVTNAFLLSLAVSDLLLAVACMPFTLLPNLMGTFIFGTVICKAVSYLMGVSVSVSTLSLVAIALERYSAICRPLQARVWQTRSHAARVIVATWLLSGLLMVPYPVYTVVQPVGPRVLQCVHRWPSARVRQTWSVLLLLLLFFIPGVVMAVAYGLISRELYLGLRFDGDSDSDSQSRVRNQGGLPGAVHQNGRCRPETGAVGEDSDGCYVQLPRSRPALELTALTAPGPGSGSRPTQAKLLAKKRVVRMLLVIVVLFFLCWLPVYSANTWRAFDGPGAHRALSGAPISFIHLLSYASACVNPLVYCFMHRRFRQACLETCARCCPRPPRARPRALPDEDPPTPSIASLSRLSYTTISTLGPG

[7] = target: T4, Cholecystokinin receptor type A (Homo sapiens, UniProt P32238); test: Displacement of [125I]CCK-8(SO3) from human CCK1 receptor expressed in HEK293 cells; format: cell-based
T4 sequence (P32238 whole entry): T2 sequence (whole entry)

[8] = target: T3, Gastrin/cholecystokinin type B receptor; test: Displacement of [125I]CCK-8(SO3) from human CCK2 receptor expressed in HEK293 cells; format: cell-based
[9] = target: T1, Delta-type opioid receptor; test: Displacement of [3H]DPDPE from human delta opioid receptor expressed in HN9.10 cells; format: cell-based
Procedure, shortened: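 HN9.10 cell membranes (50 μg) expressing hDOR, 10 test concentrations with 1.0 nM [3H]DPDPE in 50 mM Tris pH 7.4 with peptidase inhibitors and BSA, 3 h at 25 °C, duplicates; filtration, scintillation counting. Nonspecific with 10 μM naloxone. Ki by Cheng–Prusoff.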

Mu-type opioid receptor [10] = target: T5, Mu-type opioid receptor (Rattus norvegicus, UniProt P33535); test: Displacement of [3H]DAMGO from rat mu opioid receptor expressed in HN9.10 cells; format: cell-based
T5 sequence (P33535 whole entry): as the sequence (P33535 whole entry) above
Procedure, shortened: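 HN9.10 cell membranes (50 μg) expressing rMOR, 10 test concentrations with 1.0 nM [3H]DAMGO in 50 mM Tris pH 7.4 with peptidase inhibitors and BSA, 3 h at 25 °C, duplicates; filtration, scintillation counting. Nonspecific with 10 μM naloxone. Ki by Cheng–Prusoff.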

Mu-type opioid receptor [11] = target: T5, Mu-type opioid receptor; test: as §2; format: functional, cell-based; procedure, shortened: as §1

Structure (SMILES)	EC50 [1] [nM]	Emax [1] [%]	Log EC50 [2]	IC50 [3] [nM]	Emax [4] [%]	IC50 (Mu-type opioid receptor [5]) [nM]	EC50 [6] [nM]	IC50 [7] [µM]	Ki [7] [µM]	IC50 [8] [nM]	Ki [8] [nM]	IC50 [9] [nM]	Ki [9] [nM]	IC50 (Mu-type opioid receptor [10]) [nM]	Ki (Mu-type opioid receptor [10]) [nM]	EC50 (Mu-type opioid receptor [11]) [nM]
CCCC[C@@H](C(=O)N[C@@H](CC(=O)O)C(=O)N[C@@H](Cc1ccccc1)C(N)=O)N(C)C(=O)[C@@H](Cc1c[nH]c2ccccc12)NC(=O)CNC(=O)[C@@H](Cc1ccccc1)NC(=O)[C@@H](N)Cc1ccc(O)cc1	29	14	inactive	24	50	71	2.8	1.1	1.1	1.1	1.1	1	0.42	13.8	5.9	
CCCC[C@H](NC(=O)[C@H](Cc1c[nH]c2ccccc12)NC(=O)CNC(=O)[C@@H](C)NC(=O)[C@@H](N)Cc1ccc(O)cc1)C(=O)N[C@@H](CC(=O)O)C(=O)N[C@@H](Cc1ccccc1)C(N)=O	5.9	74		45	86	160	8	5.75	5.7	145	150	0.525	0.22	18.2	7.8	12
CCCC[C@H](NC(=O)[C@@H](Cc1c[nH]c2ccccc12)NC(=O)CNC(=O)[C@@H](Cc1ccccc1)NC(=O)[C@@H](N)Cc1ccc(O)cc1)C(=O)N[C@@H](CC(=O)O)C(=O)N[C@@H](Cc1ccccc1)C(N)=O	130	170		170	160	2700		1.95	2	1740	1700	398	170	708	300	45
CCCC[C@H](NC(=O)[C@@H](Cc1c[nH]c2ccccc12)NC(=O)CNC(=O)[C@@H](C)NC(=O)[C@@H](N)Cc1ccc(O)cc1)C(=O)N[C@@H](CC(=O)O)C(=O)N[C@@H](Cc1ccccc1)C(N)=O	130	91		1300	110	2300	330	6.46	6.5	2690	2700	2000	860	1290	590	350
CCCC[C@@H](C(=O)N[C@@H](CC(=O)O)C(=O)N[C@@H](Cc1ccccc1)C(N)=O)N(C)C(=O)[C@H](Cc1c[nH]c2ccccc12)NC(=O)CNC(=O)[C@@H](Cc1ccccc1)NC(=O)[C@H](Cc1ccc(O)cc1)NC(=O)[C@@H](N)CC(=O)O	110	80	inactive		91			3.16	3.2			550	250	11500	5200	81
